Assay results published in ChEMBL document CHEMBL1138257, “Synthesis and biological evaluation of a fluorine-18 derivative of dasatinib” (J Med Chem, 2007).

Experiments:
Mus musculus [1] = test: Biodistribution in tumor of human K562 cells xenografted iv dosed mouse; format: ADME, organism-based; details: in vivo
In short: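 Three athymic mice carried subcutaneous K562 xenografts in the right shoulder. [18F] tracer (14 ± 1 MBq, 375 ± 25 µCi) was formulated in 5% BSA in saline, sterile filtered and given by tail vein. MicroPET imaging started 60 min post-injection with a 15 min exposure. Tumor uptake was expressed as % injected dose by region-of-interest analysis.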

K562 = test: cells; details: Homo sapiens
cells [2] = details: Homo sapiens
cells [3] = details: Homo sapiens, M-07e
[4] = molecular target: T1, Ephrin type-B receptor 4 (Homo sapiens) (UniProt P54760); test: Inhibition of EphB4 at 10 nM
T1 sequence (whole entry): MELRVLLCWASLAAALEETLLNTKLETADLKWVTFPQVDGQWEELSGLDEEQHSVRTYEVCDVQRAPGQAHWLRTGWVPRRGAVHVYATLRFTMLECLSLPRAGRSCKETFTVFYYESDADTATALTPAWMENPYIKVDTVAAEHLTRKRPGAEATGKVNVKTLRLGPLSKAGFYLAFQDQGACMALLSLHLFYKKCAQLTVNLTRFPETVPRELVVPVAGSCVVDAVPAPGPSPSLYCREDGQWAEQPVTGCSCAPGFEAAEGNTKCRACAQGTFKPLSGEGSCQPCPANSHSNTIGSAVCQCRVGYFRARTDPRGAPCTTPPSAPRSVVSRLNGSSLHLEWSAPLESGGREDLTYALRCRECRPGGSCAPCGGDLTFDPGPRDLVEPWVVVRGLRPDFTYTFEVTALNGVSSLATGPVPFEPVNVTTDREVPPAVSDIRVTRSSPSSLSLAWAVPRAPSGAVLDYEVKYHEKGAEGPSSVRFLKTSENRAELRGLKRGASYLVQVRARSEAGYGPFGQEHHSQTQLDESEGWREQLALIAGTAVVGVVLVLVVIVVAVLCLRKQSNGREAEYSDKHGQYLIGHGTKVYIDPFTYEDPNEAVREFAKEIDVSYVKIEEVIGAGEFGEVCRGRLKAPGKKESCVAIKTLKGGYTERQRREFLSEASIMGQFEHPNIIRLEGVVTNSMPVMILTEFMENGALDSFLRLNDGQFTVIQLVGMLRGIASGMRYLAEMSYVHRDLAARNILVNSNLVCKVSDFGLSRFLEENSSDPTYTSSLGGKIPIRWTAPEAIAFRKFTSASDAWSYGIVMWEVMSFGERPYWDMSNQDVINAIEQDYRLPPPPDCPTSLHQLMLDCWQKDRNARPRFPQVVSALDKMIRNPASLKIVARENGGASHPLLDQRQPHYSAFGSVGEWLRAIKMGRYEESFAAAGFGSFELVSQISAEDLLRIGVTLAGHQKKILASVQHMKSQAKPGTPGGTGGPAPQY
In short: (§1)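 Part of a 21-kinase inhibition panel, tested at a single inhibitor concentration of 10 nM.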

[5] = molecular target: T2, Tyrosine-protein kinase Tec (Homo sapiens) (UniProt P42680); test: Inhibition of TEC at 10 nM; in short: as §1
T2 sequence (whole entry): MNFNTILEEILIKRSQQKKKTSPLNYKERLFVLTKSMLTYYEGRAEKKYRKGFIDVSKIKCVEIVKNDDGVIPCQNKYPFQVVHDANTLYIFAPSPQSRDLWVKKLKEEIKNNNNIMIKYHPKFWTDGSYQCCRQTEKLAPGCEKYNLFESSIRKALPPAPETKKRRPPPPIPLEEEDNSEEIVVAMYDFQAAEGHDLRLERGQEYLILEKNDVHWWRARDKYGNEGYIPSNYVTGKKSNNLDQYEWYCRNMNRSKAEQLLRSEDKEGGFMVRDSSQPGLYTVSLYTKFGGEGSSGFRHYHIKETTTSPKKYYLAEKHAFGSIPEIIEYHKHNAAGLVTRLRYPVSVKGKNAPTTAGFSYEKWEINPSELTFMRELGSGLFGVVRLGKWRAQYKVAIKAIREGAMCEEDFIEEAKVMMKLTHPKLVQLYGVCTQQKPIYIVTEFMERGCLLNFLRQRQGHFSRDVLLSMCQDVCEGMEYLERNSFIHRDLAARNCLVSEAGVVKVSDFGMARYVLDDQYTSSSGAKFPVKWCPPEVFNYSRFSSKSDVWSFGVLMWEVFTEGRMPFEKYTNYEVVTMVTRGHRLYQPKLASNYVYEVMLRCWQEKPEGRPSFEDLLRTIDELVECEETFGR

[6] = molecular target: Vascular endothelial growth factor receptor 2 (Homo sapiens) (UniProt P35968); test: Inhibition of KDR at 10 nM; in short: as §1
[7] = molecular target: Platelet-derived growth factor receptor alpha (Homo sapiens) (UniProt P16234); test: Inhibition of PDGFRalpha at 10 nM; in short: as §1
Mus musculus [8] = test: Toxicity in B6D2F1 mouse at 0.1 mg/kg, iv; format: organism-based; design: dose 0.1 mg/kg, route intravenous; details: in vivo
[9] = molecular target: T3, Tyrosine-protein kinase receptor TYRO3 (Homo sapiens) (UniProt Q06418); test: Inhibition of TYRO3 at 10 nM
T3 sequence (whole entry): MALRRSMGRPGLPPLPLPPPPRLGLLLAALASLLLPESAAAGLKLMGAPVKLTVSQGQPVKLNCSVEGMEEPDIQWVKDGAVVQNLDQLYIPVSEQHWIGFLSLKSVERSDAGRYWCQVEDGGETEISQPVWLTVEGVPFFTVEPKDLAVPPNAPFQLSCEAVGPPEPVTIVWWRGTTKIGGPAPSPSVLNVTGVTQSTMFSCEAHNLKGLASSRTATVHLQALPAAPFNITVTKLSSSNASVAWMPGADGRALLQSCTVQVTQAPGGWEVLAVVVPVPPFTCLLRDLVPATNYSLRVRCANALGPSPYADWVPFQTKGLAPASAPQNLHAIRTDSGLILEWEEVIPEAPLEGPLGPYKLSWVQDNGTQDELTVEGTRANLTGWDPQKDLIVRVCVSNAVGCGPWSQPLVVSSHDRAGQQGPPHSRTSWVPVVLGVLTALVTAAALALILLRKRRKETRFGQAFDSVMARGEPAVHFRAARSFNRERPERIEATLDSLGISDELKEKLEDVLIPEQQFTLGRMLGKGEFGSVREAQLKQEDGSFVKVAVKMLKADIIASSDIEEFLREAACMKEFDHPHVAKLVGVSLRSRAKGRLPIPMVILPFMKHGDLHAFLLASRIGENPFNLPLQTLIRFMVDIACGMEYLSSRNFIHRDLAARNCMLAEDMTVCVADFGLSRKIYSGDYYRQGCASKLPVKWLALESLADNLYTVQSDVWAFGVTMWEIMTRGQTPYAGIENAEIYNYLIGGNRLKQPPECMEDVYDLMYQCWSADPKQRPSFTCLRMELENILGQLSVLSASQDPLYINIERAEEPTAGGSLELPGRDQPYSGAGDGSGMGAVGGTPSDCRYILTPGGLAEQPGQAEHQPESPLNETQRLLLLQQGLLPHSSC
In short: (§2)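 Single-concentration test at 10 nM within a panel of 21 kinases.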

[10] = molecular target: Hepatocyte growth factor receptor (Homo sapiens) (UniProt P08581); test: Inhibition of Met kinase at 10 nM; in short: as §1
[11] = molecular target: T4, Tyrosine-protein kinase JAK3 (Homo sapiens) (UniProt P52333); test: Inhibition of JAK3 at 10 nM; in short: as §2
T4 sequence (whole entry): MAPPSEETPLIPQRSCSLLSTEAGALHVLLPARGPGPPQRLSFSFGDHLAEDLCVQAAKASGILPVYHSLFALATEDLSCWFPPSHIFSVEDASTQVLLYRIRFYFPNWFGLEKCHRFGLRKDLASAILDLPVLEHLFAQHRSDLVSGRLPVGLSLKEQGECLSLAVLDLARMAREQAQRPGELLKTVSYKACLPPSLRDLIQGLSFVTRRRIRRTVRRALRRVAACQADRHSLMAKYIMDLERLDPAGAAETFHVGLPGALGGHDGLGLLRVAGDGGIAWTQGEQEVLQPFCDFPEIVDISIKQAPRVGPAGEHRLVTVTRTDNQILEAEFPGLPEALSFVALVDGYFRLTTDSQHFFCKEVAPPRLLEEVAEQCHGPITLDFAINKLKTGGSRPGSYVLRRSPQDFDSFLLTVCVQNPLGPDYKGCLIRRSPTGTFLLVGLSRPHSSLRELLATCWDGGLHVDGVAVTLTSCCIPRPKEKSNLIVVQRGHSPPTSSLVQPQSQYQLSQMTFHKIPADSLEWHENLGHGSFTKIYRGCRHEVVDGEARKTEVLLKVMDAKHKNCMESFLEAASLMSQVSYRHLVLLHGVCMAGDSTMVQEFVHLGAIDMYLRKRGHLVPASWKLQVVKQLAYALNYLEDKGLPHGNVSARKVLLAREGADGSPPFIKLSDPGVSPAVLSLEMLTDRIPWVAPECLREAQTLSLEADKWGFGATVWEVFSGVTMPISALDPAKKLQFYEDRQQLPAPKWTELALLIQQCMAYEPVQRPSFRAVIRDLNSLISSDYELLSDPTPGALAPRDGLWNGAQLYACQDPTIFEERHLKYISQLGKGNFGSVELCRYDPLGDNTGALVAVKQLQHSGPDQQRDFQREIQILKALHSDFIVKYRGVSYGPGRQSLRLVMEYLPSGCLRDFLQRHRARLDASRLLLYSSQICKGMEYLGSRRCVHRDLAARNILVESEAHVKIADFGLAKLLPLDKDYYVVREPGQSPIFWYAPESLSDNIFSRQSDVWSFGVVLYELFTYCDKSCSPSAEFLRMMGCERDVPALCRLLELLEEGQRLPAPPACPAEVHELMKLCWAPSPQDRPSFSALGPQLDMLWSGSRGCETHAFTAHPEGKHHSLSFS

[12] = molecular target: Proto-oncogene tyrosine-protein kinase Src (Homo sapiens) (UniProt P12931); details: 10 nM
[13] = molecular target: Ephrin type-A receptor 2 (Homo sapiens) (UniProt P29317); test: Inhibition of EphA2 at 10 nM; in short: as §1
[14] = molecular target: Activated CDC42 kinase 1 (Homo sapiens) (UniProt Q07912); test: Inhibition of ACK at 10 nM; in short: as §2
[15] = molecular target: Tyrosine-protein kinase CSK (Homo sapiens) (UniProt P41240); test: Inhibition of CSK at 10 nM; in short: as §1
[16] = molecular target: Receptor-type tyrosine-protein kinase FLT3 (Homo sapiens) (UniProt P36888); test: Inhibition of FLT3; details: concentration not given here
Chain of Receptor-type tyrosine-protein kinase FLT3 (Homo sapiens) (P36888 whole entry): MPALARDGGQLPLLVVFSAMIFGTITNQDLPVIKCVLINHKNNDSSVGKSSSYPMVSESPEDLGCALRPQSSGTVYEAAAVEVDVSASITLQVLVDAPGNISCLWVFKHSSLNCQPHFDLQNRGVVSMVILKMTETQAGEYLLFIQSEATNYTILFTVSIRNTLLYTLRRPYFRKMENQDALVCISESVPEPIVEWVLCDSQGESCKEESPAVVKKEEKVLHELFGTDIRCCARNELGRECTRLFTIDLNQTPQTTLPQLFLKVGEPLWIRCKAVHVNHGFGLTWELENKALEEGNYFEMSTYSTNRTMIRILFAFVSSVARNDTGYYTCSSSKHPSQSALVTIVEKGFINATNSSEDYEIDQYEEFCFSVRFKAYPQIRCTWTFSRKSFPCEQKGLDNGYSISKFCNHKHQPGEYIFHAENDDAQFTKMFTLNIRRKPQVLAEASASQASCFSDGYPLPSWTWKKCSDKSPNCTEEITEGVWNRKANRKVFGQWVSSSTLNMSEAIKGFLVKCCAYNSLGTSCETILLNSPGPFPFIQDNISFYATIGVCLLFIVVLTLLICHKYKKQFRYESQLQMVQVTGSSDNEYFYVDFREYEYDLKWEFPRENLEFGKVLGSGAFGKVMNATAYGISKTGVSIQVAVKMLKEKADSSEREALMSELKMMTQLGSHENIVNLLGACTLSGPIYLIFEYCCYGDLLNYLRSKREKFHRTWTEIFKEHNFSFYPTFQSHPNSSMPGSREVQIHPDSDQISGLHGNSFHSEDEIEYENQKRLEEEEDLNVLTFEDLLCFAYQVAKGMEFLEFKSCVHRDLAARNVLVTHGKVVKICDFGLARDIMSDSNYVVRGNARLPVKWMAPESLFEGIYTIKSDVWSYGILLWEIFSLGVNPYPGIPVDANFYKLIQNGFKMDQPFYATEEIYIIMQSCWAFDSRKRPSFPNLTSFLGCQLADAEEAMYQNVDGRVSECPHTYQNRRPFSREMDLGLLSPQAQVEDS

Chain of Activated CDC42 kinase 1 (Homo sapiens) (Q07912 whole entry, looked up): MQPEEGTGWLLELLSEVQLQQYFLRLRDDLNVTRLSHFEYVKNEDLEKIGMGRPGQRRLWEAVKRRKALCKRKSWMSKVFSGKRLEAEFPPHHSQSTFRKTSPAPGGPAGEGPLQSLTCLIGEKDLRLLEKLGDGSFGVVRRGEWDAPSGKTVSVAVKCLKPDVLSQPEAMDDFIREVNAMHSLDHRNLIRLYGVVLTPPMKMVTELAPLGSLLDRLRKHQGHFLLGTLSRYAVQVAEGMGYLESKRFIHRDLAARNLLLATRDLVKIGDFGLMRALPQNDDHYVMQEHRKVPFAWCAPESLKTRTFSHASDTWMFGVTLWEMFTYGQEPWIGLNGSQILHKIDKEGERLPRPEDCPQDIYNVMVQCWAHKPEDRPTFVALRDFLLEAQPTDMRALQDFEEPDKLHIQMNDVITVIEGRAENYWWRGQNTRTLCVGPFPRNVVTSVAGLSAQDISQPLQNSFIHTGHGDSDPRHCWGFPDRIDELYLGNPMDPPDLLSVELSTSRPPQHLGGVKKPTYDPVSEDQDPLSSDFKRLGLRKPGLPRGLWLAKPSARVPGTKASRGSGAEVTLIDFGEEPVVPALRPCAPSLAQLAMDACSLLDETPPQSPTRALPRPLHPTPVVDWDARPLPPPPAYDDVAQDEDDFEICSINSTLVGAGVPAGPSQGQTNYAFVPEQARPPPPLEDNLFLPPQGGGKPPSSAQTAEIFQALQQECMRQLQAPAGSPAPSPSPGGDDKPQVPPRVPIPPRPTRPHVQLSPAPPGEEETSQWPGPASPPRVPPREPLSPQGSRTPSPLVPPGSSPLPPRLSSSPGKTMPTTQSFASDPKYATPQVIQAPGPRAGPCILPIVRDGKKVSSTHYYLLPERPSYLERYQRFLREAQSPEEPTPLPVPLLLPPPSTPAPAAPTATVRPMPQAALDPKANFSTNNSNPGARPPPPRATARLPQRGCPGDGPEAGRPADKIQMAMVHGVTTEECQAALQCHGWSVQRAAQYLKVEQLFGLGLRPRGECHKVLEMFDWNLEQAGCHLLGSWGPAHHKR
Chain of Tyrosine-protein kinase CSK (Homo sapiens) (P41240 2-450 limits assumed): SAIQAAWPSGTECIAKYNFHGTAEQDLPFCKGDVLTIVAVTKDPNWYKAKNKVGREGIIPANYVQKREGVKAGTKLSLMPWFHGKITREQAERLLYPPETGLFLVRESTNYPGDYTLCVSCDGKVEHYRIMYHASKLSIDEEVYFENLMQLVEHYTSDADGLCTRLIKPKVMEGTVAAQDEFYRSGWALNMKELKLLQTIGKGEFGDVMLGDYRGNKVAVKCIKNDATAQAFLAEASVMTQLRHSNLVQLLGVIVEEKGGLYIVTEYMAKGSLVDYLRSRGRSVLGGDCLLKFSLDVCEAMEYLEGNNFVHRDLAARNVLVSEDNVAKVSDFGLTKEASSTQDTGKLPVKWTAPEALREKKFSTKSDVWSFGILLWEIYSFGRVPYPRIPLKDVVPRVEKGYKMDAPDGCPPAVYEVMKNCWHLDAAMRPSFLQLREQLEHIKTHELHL
Chain of Platelet-derived growth factor receptor alpha (Homo sapiens) (P16234 whole entry): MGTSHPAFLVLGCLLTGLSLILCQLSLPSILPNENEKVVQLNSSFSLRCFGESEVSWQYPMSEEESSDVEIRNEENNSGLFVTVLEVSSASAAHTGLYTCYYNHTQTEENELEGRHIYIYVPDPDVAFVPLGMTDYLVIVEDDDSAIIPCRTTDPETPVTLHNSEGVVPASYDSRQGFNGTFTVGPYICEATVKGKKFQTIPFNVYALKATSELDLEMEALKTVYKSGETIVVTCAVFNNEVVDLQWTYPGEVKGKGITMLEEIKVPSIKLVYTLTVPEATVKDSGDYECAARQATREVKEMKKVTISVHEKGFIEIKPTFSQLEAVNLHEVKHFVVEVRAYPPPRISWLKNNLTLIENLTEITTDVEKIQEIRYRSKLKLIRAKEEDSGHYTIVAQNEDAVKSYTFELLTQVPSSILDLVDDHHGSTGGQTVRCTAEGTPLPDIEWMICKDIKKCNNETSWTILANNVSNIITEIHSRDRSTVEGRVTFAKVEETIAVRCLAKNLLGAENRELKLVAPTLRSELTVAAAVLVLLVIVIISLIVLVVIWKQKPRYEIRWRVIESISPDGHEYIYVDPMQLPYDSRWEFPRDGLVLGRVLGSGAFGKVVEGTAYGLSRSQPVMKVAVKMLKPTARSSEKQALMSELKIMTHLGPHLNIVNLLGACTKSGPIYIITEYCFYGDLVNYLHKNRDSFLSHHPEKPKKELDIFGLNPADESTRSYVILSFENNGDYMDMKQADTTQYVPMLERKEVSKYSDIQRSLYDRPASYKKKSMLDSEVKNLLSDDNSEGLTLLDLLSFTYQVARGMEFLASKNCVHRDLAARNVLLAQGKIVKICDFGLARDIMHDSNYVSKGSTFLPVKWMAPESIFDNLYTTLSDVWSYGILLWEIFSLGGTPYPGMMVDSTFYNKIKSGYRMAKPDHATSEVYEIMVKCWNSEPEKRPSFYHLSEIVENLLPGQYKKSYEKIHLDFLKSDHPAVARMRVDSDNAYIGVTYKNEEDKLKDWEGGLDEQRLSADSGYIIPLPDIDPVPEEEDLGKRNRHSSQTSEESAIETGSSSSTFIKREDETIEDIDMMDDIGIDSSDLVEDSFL
Chain of Ephrin type-A receptor 2 (Homo sapiens) (P29317 whole entry): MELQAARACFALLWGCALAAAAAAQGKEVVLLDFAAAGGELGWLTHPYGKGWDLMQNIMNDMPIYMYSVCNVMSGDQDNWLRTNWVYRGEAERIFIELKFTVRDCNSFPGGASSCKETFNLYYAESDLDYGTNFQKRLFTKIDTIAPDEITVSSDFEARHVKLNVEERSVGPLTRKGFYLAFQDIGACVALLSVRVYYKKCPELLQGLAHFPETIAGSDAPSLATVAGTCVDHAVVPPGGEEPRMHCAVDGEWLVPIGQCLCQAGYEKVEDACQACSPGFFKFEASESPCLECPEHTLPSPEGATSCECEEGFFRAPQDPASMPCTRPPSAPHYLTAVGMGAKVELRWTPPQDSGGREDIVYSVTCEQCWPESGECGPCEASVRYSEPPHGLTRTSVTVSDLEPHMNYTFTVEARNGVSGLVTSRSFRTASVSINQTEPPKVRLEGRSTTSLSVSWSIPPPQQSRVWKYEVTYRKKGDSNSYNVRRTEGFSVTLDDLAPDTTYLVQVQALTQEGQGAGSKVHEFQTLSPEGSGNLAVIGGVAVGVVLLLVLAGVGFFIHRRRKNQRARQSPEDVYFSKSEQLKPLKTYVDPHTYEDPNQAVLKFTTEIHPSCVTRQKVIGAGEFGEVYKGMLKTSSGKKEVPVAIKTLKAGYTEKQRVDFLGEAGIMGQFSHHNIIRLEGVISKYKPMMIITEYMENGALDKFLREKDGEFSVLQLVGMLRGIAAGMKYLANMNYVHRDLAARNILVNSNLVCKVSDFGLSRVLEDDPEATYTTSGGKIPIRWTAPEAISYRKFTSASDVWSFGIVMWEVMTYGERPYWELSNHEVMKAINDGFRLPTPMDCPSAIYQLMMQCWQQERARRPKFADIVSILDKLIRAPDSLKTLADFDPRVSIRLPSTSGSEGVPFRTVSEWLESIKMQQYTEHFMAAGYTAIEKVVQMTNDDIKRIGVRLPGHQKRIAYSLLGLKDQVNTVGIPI
Chain of Proto-oncogene tyrosine-protein kinase Src (Homo sapiens) (P12931 2-536 limits assumed): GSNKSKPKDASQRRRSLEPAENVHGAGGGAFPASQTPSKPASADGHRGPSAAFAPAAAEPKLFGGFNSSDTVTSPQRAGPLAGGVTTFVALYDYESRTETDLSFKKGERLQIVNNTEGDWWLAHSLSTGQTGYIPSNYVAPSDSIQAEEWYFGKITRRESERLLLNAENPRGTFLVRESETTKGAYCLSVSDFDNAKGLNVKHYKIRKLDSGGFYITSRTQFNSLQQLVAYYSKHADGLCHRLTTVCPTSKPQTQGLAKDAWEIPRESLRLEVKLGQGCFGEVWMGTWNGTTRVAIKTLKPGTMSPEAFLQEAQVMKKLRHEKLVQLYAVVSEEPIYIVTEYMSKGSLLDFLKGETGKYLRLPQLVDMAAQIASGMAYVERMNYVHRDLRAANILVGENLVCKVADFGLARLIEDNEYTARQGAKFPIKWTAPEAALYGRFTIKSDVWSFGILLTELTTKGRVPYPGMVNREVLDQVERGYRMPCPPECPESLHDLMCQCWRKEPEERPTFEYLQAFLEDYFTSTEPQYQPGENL

| Structure (SMILES) | Drug uptake (Mus musculus [1]) [%] | IC50 (K562) [nM] | IC50 (cells [2]) [nM] | IC50 (cells [3]) [nM] | inhibition [4] [%] | inhibition [5] [%] | inhibition [6] [%] | inhibition [7] [%] | Activity (Mus musculus [8]) | inhibition [9] [%] | inhibition [10] [%] | inhibition [11] [%] | inhibition [12] [%] | inhibition [13] [%] | inhibition [14] [%] | inhibition [15] [%] | inhibition [16] [%] |
| --- | --- | --- | --- | --- | --- | --- | --- | --- | --- | --- | --- | --- | --- | --- | --- | --- | --- |
| Cc1nc(Nc2ncc(C(=O)Nc3c(C)cccc3Cl)s2)cc(N2CCN(CC[18F])CC2)n1 | 1.1 | – | – | – | – | – | – | – | – | – | – | – | – | – | – | – | – |
| Cc1nc(Nc2ncc(C(=O)Nc3c(C)cccc3Cl)s2)cc(N2CCN(CCO)CC2)n1 [DASATINIB] | – | 1 | 0.07 | 1.2 | – | – | – | – | – | – | – | – | – | – | – | – | – |
| Cc1nc(Nc2ncc(C(=O)Nc3c(C)cccc3Cl)s2)cc(N2CCN(CCF)CC2)n1 | – | 1.1 | 0.1 | 1.1 | 97 | 98.1 | -5.6 | 86 | Non-toxic | 23.1 | 7.2 | 16 | 97.5 | 98.1 | 83.1 | 95.2 | 0.3 |
| CN[C@@H]1C[C@H]2O[C@@](C)([C@@H]1OC)n1c3ccccc3c3c4c(c5c6ccccc6n2c5c31)C(=O)NC4 | – | – | – | – | 94.1 | 92.5 | – | 88.4 | – | 95.3 | 90 | – | 89.8 | 92.6 | 96.4 | 89.3 | 96.4 |
